NF-kB expr up – activators of NF-kB expression in neurons, primary screen, cell-based, HTS; human neuronal cells, NF-kB reporter expression; hits give high values; fold change at 12.5 µM; 1.6% of 190,000 active; in the data active means fold change above about 3.3
STAT3 act – IL-6 driven STAT3 reporter potentiators, primary screen, U3A cells, luciferase, luminescence, MLSCN library | IL-6 STAT3-luciferase reporter; 100% = signal with IL-6 EC80 alone | activation (% of control), % at 5.6 µM | 0.91% of 190,000 active | AID 871, 2007;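 active means activation above the screen-wide mean of compound activation plus 3 SD, cut at about 130% in these data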;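 further: 0% = background luminescence of wells with medium and substrate only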
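Material: STAT3-luciferase reporter U3A cells. Controls: IL-6-treated wells, 100% activation. Read-out: % activation versus median of IL-6-stimulated wells. Probe or stimulus: IL-6 stimulus at 33 ng/mL final. Timing: compound 1 h, then IL-6 6 h at 37 °C. Signal: reporter luminescence signal.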
APP 5'UTR act – activators of APP 5'UTR luciferase reporter, primary screen, SH-SY5Y cells. SH-SY5Y APP 5'UTR luciferase reporter, luminescence; zero percent = DMSO vehicle wells. activation, % at 2 µM. 1% of 190,000 active. AID 1276, 2008;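 active means activation above a set limit, based on mean plus 3 SD of controls, cut at about 140% in these data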
STAT1 act – STAT1 signaling activators, primary screen, cell-based, HTS, luciferase reporter | 2.6% of 200,000 active | NIH 3T3 STAT1-luciferase reporter, IFN-gamma, luminescence; 100% = IFN-gamma alone, no compound | activation (% of control), % at 5.5 µM | AID 932, 2007;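 active means activation above the screen-wide mean activation plus 3 SD, cut at about 130% in these data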;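 further: raw ratio to IFN-gamma control signal so 100% means no change and 0% no light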
STAT3 inh – IL-6 driven STAT3 reporter inhibitors, primary screen, U3A cells, luciferase, luminescence, MLSCN library; IL-6 STAT3-luciferase reporter; host cell line lacks STAT1; inhibition, % at 5.5 µM; 0.89% of 190,000 active; AID 862, 2007;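 active means inhibition above the mean inhibition across all screened compounds plus 3 SD, cut at about 44% in these data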;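 further: 0% = DMSO only wells and 100% = 100 µM nifuroxazide control wells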
STAT1 blocker – STAT1 signaling inhibitors, primary screen, cell-based, HTS, luciferase reporter. NIH 3T3 STAT1-luciferase reporter, IFN-gamma, luminescence. inhibition, % at 5.5 µM. 0.35% of 200,000 active;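 active means inhibition above a set limit, the mean inhibition across all tested compounds plus 3 SD, cut at about 34% in these data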;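 further: 0% = IFN-gamma with DMSO and 100% = IFN-gamma with 300 µM nifuroxazide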
Starred values were filed as active, the others as inactive. This is a sample that favours compounds with a hit; in the whole collection about 4.9% have one here.

What do the screens show for `CCOC(=O)c1csc(NC(=O)c2ccccc2)n1`?
NF-kB expr up: 3.64*; STAT3 act: 92.2; APP 5'UTR act: 144.2*; STAT1 act: 136.1*; STAT3 inh: 17.8; STAT1 blocker: -39.9

How did Clc1ccc(CN=C2Nc3ccccc3CS2)cc1 do in these assays?
NF-kB expr up: 4.81*; STAT3 act: 108.1; APP 5'UTR act: 115.2; STAT1 act: 126.2; STAT3 inh: -3.5; STAT1 blocker: -28.7

Results for NS(=O)(=O)c1ccc(NC(=O)/C=C/c2cn(-c3ccccc3)nc2-c2cccc(Cl)c2)cc1 ?
NF-kB expr up: 1; STAT3 act: 92.9; APP 5'UTR act: -5.6; STAT1 act: 107.7; STAT3 inh: 14.8; STAT1 blocker: -9.8

How did COc1cc(NC(=O)c2cc(-c3cccs3)on2)cc(OC)c1OC do in these assays?
NF-kB expr up: 1.06; STAT3 act: 91.5; APP 5'UTR act: -2.4; STAT1 act: 100.5; STAT3 inh: 13.7; STAT1 blocker: -0.6

What do the screens show for `Nc1nc(Nc2ccccc2Br)nc(C(F)(F)F)n1`?
NF-kB expr up: 1.39; STAT3 act: 93.0; APP 5'UTR act: 8.6; STAT1 act: 108.4; STAT3 inh: 8.8; STAT1 blocker: -8.0

What do the screens show for `COc1ccc(NC(C)=O)cc1NC(C)C(=O)Nc1ccc(F)cc1` (configuration not stated)?
NF-kB expr up: 1.01; STAT3 act: 98.5; STAT1 act: 96.0; STAT3 inh: 0.2; STAT1 blocker: 4.3

How did Cc1ccc(N=Nc2[nH]c3ccccc3c2O)cc1 do in these assays?
NF-kB expr up: 1.93; STAT3 act: 170.9*; APP 5'UTR act: 12.9; STAT1 act: 129.5*; STAT3 inh: -66.0; STAT1 blocker: -32.4

What do the screens show for `O=C(N/N=C/c1ccccn1)c1ccc(Br)cc1`?
NF-kB expr up: 0.46; STAT3 act: 79.2; APP 5'UTR act: 5.6; STAT1 act: 133.6*; STAT3 inh: 27.7; STAT1 blocker: -37.1

What do the screens show for `CCOC(=O)c1csc(Nc2nc3ccc(F)cc3s2)n1`?
NF-kB expr up: 1.17; STAT3 act: 95.8; APP 5'UTR act: 15.0; STAT1 act: 117.6; STAT3 inh: 10.3; STAT1 blocker: -19.3

What do the screens show for `Fc1ccc(OCc2nc3ccccc3s2)cc1`?
NF-kB expr up: 5.15*; STAT3 act: 101.1; APP 5'UTR act: 269.2*; STAT1 act: 136.3*; STAT3 inh: 9.3; STAT1 blocker: -41.8

Results for CCO[C@H]1OC(C(=O)N2CCN(C)CC2)=C[C@@H](c2ccc(Br)cc2)[C@@H]1CCCO ?
NF-kB expr up: 1.03; APP 5'UTR act: 0.8; STAT1 act: 99.4; STAT1 blocker: 2.2

How did O=c1c2ccccc2nnn1Cc1ccccc1Cl do in these assays?
NF-kB expr up: 1.01; STAT3 act: 93.5; APP 5'UTR act: 13.6; STAT1 act: 87.0; STAT3 inh: 10.0; STAT1 blocker: 11.9

How did Cc1cccc(-c2nnc(-c3ccc(N)cc3)o2)c1 do in these assays?
NF-kB expr up: 3.96*; STAT3 act: 84.2; APP 5'UTR act: 56.6; STAT1 act: 147.0*; STAT3 inh: 21.7; STAT1 blocker: -51.2

How did CCc1nnc(NC(=O)c2sc3nc4c(cc3c2N)CCCCCC4)s1 do in these assays?
NF-kB expr up: 1.99; STAT3 act: 105.2; APP 5'UTR act: 12.2; STAT1 act: 128.5; STAT3 inh: -4.0; STAT1 blocker: -31.9

What do the screens show for `CCOC(=O)N1CCC(N(CCN(C)C)C(=S)Nc2cc(Cl)ccc2C)CC1`?
NF-kB expr up: 1.32; STAT3 act: 101.5; APP 5'UTR act: -1.4; STAT1 act: 98.6; STAT3 inh: 3.3; STAT1 blocker: 3.1

Results for CC(C)(C)/C(COc1ccccc1[N+](=O)[O-])=N/O ?
NF-kB expr up: 1.23; STAT3 act: 99.7; APP 5'UTR act: -4.1; STAT1 act: 97.4; STAT3 inh: 8.9; STAT1 blocker: 0.7

What do the screens show for `Cc1cc(C(=O)COC(=O)c2ccc(Br)o2)c(C)n1C`?
NF-kB expr up: 3.96*; STAT3 act: 100.2; APP 5'UTR act: 70.5; STAT1 act: 135.0*; STAT3 inh: 5.6; STAT1 blocker: -37.5

Results for CCCc1cc(C(=O)Nc2cc(Br)ccc2O)no1 ?
NF-kB expr up: 5.49*; STAT3 act: 103.3; APP 5'UTR act: 23.0; STAT1 act: 102.5; STAT3 inh: -5.0; STAT1 blocker: -5.7

What do the screens show for `CCN(CC(=O)Nc1ccc2c(c1)OCCO2)C(=O)/C=C/c1ccccc1`?
NF-kB expr up: 1.55; STAT3 act: 111.4; APP 5'UTR act: -9.4; STAT1 act: 109.1; STAT3 inh: -11.9; STAT1 blocker: -11.4

Results for CCN(CCn1cccn1)C(=O)CCc1nnc(CCCc2ccccc2)o1 ?
NF-kB expr up: 4.14*; STAT3 act: 118.0; APP 5'UTR act: 67.0; STAT1 act: 146.6*; STAT3 inh: -18.6; STAT1 blocker: -52.9

Results for COC(=O)c1ccc2nc(Nc3nc4ccc(F)cc4s3)sc2c1 ?
NF-kB expr up: 2.02; STAT3 act: 24.1; APP 5'UTR act: -42.5; STAT1 act: 42.9; STAT3 inh: 92.5*; STAT1 blocker: 63.8*

What do the screens show for `N/C(=N\OC(=O)c1ccccc1Cl)c1cccnc1`?
NF-kB expr up: 5.66*; STAT3 act: 107.2; APP 5'UTR act: 109.4; STAT1 act: 140.2*; STAT3 inh: -7.2; STAT1 blocker: -47.3

What do the screens show for `O=C(/C=C/c1ccco1)Nc1ccc2c(c1)OCCO2`?
NF-kB expr up: 9.17*; STAT3 act: 69.1; APP 5'UTR act: 155.9*; STAT1 act: 102.9; STAT3 inh: 41.1; STAT1 blocker: -5.2

How did O=C(Nc1cccc(Cl)c1)Nc1nc(-c2ccccc2)cs1 do in these assays?
NF-kB expr up: 1.48; STAT3 act: 89.3; APP 5'UTR act: 34.4; STAT1 act: 98.6; STAT3 inh: 15.2; STAT1 blocker: 0.0

How did O=C1C=C(Nc2ccc(Cl)cc2Cl)CC(c2ccco2)C1 (configuration not stated) do in these assays?
NF-kB expr up: 0.89; STAT3 act: 108.0; APP 5'UTR act: -12.9; STAT1 act: 96.7; STAT3 inh: -3.1; STAT1 blocker: 1.5

Results for Cc1ccc(C)c2[nH]c(=O)c(CCNC(=O)C(C)(C)C)cc12 ?
NF-kB expr up: 1.02; STAT3 act: 85.3; APP 5'UTR act: -3.1; STAT1 act: 97.0; STAT3 inh: 22.8; STAT1 blocker: 3.3

Results for O=C(Cn1cncn1)NCCC(c1ccccc1)c1ccccc1 ?
NF-kB expr up: 1.22; STAT3 act: 106.0; APP 5'UTR act: 3.2; STAT1 act: 110.9; STAT3 inh: 5.2; STAT1 blocker: -12.9

Screens deposited in PubChem BioAssay by several laboratories.
